An excerpt weighted towards active compounds, which were near 4.8% of everything screened.
FLuc act counter = affects firefly luciferase, flagging false hits in luciferase stimulation screens. P08659. ATPlite luciferase biochemical, luminescence, 10 min; 0 = ATP-free wells, 1 = DMSO control. activation factor at 10 µM. 200,000 tested, under 10 active. AID 1027;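 active = luciferase activation factor, scaled between plate controls, of at least 2 with compound at 10 µM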
Target sequence (P08659 whole entry, looked up): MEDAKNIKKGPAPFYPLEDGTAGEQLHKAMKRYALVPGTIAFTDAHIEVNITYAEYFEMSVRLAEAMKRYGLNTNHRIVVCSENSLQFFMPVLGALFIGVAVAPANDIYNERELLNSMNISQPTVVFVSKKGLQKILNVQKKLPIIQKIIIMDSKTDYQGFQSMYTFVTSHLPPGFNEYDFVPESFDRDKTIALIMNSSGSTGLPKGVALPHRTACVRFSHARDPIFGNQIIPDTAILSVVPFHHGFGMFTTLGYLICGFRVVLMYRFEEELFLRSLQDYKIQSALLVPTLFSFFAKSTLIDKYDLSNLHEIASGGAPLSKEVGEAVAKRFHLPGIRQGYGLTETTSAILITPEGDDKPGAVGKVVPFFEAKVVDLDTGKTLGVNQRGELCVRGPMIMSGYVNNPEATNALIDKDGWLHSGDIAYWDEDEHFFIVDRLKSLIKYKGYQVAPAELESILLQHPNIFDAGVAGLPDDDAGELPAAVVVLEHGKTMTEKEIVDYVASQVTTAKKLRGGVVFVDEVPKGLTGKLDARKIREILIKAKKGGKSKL
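System: Luciferase/luciferin detection reagent, cell-free biochemical luciferase assay | Medium: PBS buffer for ATP | Dosing: Test compounds dosed from 2 mM stocks in 100% DMSO | Timing: 10 min at ambient temperature | Signal: Luminescence measurement of luciferase light output | Evaluation: Luciferase activation, seen as luminescence increase over controls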
NF-kB expr up = NF-kB expression increase, human neuronal cells; 190,000 tested, 1.6% active; NF-kB reporter expression; hits give high values; fold change at 12.5 µM; in the data active = fold change above about 3.3
APP 5'UTR act = activates APP 5'UTR luciferase reporter. SH-SY5Y APP 5'UTR luciferase reporter, luminescence; zero percent = DMSO vehicle wells. activation, % at 2 µM. 190,000 tested, 1% active. AID 1276;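 active = activation above a set limit, based on mean plus 3 SD of controls, cut at about 140% in these data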
APP 5UTR inh = APP translation inhibition; SH-SY5Y APP 5'UTR-luciferase reporter, luminescence; inhibition, % at 2 µM; 190,000 tested, 0.82% active;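 active = inhibition above a set limit, derived from the sample mean plus 3 SD, cut at about 45% in these data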
STAT1 act = activators of IFN-gamma induced STAT1 signaling; 200,000 tested, 2.6% active; NIH 3T3 STAT1-luciferase reporter, luminescence; 100% = IFN-gamma alone, no compound; activation (% of control), % at 5.5 µM; AID 932;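 active = activation above the screen-wide mean activation plus 3 SD, cut at about 130% in these data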
FLuc inh counter = Photinus pyralis luciferase inhibition counter-screen; P08659; ATPLite firefly luciferase biochemical luminescence, 10 min; inhibition, % at 10 µM; 200,000 tested, 1.5% active; AID 1006;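 active = inhibition above about 50% when tested at 10 µM, limit read from the data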
A number is an active result; i = inactive; nt = no result shown.

SMILES	FLuc act counter	NF-kB expr up	APP 5'UTR act	APP 5UTR inh	STAT1 act	FLuc inh counter
O=C(/C=C/Nc1ccccc1F)c1cccs1	i	7.21	175.3	i	i	94.7
Cc1ccc(NC(=O)COC(=O)CCc2ccc(S(=O)(=O)N3CCOCC3)cc2)cc1F	i	i	i	i	i	i
CCOC(=O)c1c(C)[nH]c(C=Nc2ccc(OC)cc2)c1O	i	i	i	i	i	i
COc1ccc(NC(=O)c2cc([N+](=O)[O-])ccc2N2CCCC2)cc1	i	i	i	i	i	i
CCCNC(=O)[C@H](C)NC(=O)c1ccc(Br)cc1	i	i	i	i	i	i
COc1ccc(-c2coc3cc4oc(=O)c5ccccc5c4cc23)cc1F	i	i	i	96	i	i
Cc1c(C(=O)Oc2ccc(-c3cnc4ccccc4n3)cc2)cccc1[N+](=O)[O-]	i	i	i	i	i	i
Cc1cc(C)n2nc(-c3ccco3)nc2n1	i	i	i	i	i	i
C=CCn1c(Cc2cccs2)nnc1SCC(=O)Nc1ccc(C(=O)OCC)cc1	i	i	i	47.4	i	i
CN(C)c1ccc(/C=N/NC(=O)c2cccc(C(=O)N/N=C/c3ccc(N(C)C)cc3)n2)cc1	i	i	i	i	i	i
Cc1ccc(C(=O)Nc2ccc3nccnc3c2)cc1	i	8.4	145	i	i	89
COc1cc(-c2cc(=O)c3c(O)cc(O)cc3o2)ccc1O	i	i	i	i	i	i
Cc1ccc(NC(=O)CCn2c(=S)oc3ccccc32)cc1	i	i	i	i	i	i
Cc1cc(N)n(-c2nc3ccccc3s2)n1	i	4.53	i	i	i	75.1
c1ccc2c(c1)nnn1c3ccccc3nc21	i	5.28	147.0	i	146.4	i
Cc1cc(C)nc(NC(=O)/C=C/c2ccc3c(c2)OCO3)c1	i	3.3	i	i	135	71
CCCc1noc(-c2ccc(-c3ccccc3)cc2)n1	i	5.67	i	i	137.7	i
CCN(CC)CCn1c2ccccc2c2cnc(N)c(C#N)c21	i	i	i	i	176.0	i
C/C(=N\OC(=O)NC(C)C)c1sc(-c2ccccc2)nc1C	i	i	i	i	i	i
CCC(=O)N1CCN(c2ccc(NC(=O)c3cc4ccccc4o3)cc2)CC1	i	i	i	i	i	i
O=C(Nc1cnn(C23CC4CC(CC(C4)C2)C3)c1)c1cnn2cccnc12	i	i	i	i	i	67
CCOC(=O)CNC(=O)c1ccc(Cl)s1	i	i	i	i	i	i
Cc1ccc(C2CC(c3ccco3)n3ncnc3N2)cc1 (stereo not given)	i	i	i	i	i	i
O=C1c2ccccc2C(=O)N1CCOc1ccccc1	nt	nt	i	i	135	nt
Cc1nc2c(ccc3nc(NC(=O)C4CC4)sc32)s1	i	4.73	i	i	155.7	i
SMILES	FLuc act counter	NF-kB expr up	APP 5'UTR act	APP 5UTR inh	STAT1 act	FLuc inh counter
CC(C)(C)C(=O)NC(=S)NNC(=O)c1ccc(-c2ccccc2)cc1	i	i	i	67.2	i	i
COc1ccc(Cl)cc1C(=O)Nc1ccc2c(c1)OCO2	i	i	i	i	135	i
CCOC(=O)Cc1csc(NC(=S)NC(=O)c2ccc(C)cc2)n1	i	i	i	i	i	80
Cc1cc(NC(=O)c2ccc3c(c2)OCCO3)no1	i	4	i	i	i	93
CCOC(=O)Cn1ccc(-c2ccccc2)c(C#N)c1=O	i	i	i	i	i	i
CN(C)S(=O)(=O)c1cccc(COC(=O)C2=COCCO2)c1	i	i	i	i	i	i
Cc1scc(C(=O)N/N=C/c2ccco2)c1C	i	i	i	i	i	54.4
COCC(C)N1CC(O)=C(c2nc(-c3ccc(Cl)cc3)cs2)C1=N (stereo not given)	i	i	i	i	i	i
Oc1ccc(-c2nnc(-c3ccc(O)cc3)nn2)cc1	i	6.1	i	i	i	78
Clc1ccc(C2=Nn3c(nnc3-c3n[nH]c4c3CCC4)SC2)cc1	i	i	i	89	i	i
O=C(/C=C\Nc1ccc2c(c1)OCO2)c1ccccn1	i	i	i	i	i	95
O=c1[nH]c2ccccc2nc1/C=C(\O)C1CC1	i	i	i	i	i	i
N/C(=N\c1nc2ccccc2o1)NC(=O)c1ccccc1NC(=O)c1ccccc1	i	i	i	i	i	i
COc1ccc(C(=O)Nc2ccc(C)cn2)c(OC)c1	i	i	i	i	i	95
Cc1cccc2nc(CSc3ccccc3N)cn12	nt	4.6	i	i	140	nt
Cc1ccc(C(=O)c2cc([N+](=O)[O-])ccc2N2CCCCC2)cc1C	i	i	i	94.0	i	i
CC(C)CC(=O)Nc1ccc(-c2cn3ccsc3n2)cc1	i	6.7	169	i	i	92
CCOc1cc(/C=C/c2cc(C(=O)O)c3ccccc3n2)ccc1OC	i	i	i	i	i	86
COc1cc(/C=N/NC(=O)c2csc3c2CCCC3)cc(OC)c1O	i	i	i	i	i	i
CCOc1cccc(/C=N/NC(=S)Nc2cc(S(=O)(=O)N3CCOCC3)ccc2N2CCOCC2)c1O	i	i	i	54	i	i
CC(C)N(C(=O)Cc1ccccc1[N+](=O)[O-])C(C)C	i	i	i	i	i	i
CC(=O)Nc1ccc(N2N=C(C)C(N=Nc3ccccc3)C2=O)cc1 (stereo not given)	i	i	i	i	i	i
O=C(Cc1cccc2ccccc12)N1CCN(c2ncccn2)CC1	i	i	i	i	i	i
CCOC(=O)c1nn(-c2ccc3c(c2)OCCO3)cc1O	i	i	157.8	i	i	83.8
CCOc1ccc(C(=O)Nc2cc(C)ccn2)cc1	i	3.69	186.0	i	i	97.3
SMILES	FLuc act counter	NF-kB expr up	APP 5'UTR act	APP 5UTR inh	STAT1 act	FLuc inh counter
CCOc1ccc(NC(=O)CN(C)CC(=O)Nc2ccc(Br)cc2F)cc1OCC	i	i	i	i	i	i
Nc1ccccc1-c1nc2ccccc2s1	i	i	i	i	144	i
O=C(N/N=C/c1ccc(Cl)cc1)C1CC12CCC2 (stereo not given)	i	i	i	i	i	i
Cc1nc(-c2ccc(NC(=O)CC(C)C)cc2)cs1	i	i	i	i	129	68
O=C(CNC(=S)N(CCCN1CCOCC1)Cc1cccs1)NC1CCCCC1	i	i	i	i	i	i
CCOc1ccc(-c2cnc3n2CCC3)cc1	i	i	i	45.7	i	i
C=C(C)COc1ccc(-c2n[nH]c(C)c2-c2ccc(Br)cc2)c(O)c1	i	i	i	67	i	i
COc1cc(/C=C/C(=O)CC(=O)/C=C/c2ccc(O)c(OC)c2)ccc1O	i	7.39	i	i	i	i
Cc1nn(-c2ccccc2)c(Cl)c1/C=N/NC(=O)OC(C)(C)C	i	i	i	i	139.3	i
COc1ccc(CC(=O)NNS(=O)(=O)c2ccccc2)cc1OC	i	i	i	i	i	i
COc1ccc(N=Cc2c(O)cc(C)oc2=O)cc1	i	i	i	i	i	i

Assay outcomes from PubChem.
